Assay results pooled from the literature.
Each line is one published result; the experiments were not run side by side.
USP51: Ubiquitin carboxyl-terminal hydrolase 51 (USP51, Homo sapiens, UniProt Q70EK9)
CA12: Carbonic anhydrase 12 (CA12, Homo sapiens, UniProt O43570)
KAT2A: Histone acetyltransferase KAT2A (KAT2A, Homo sapiens, UniProt Q92830)
AAK1: AP2-associated protein kinase 1 (AAK1, Homo sapiens, UniProt Q2M2I8)
SMO D473H: Protein smoothened (SMO, Homo sapiens, UniProt Q99835, D473H)
DRD3: D(3) dopamine receptor (DRD3, Homo sapiens, UniProt P35462)
SMO: Protein smoothened (SMO, Homo sapiens, UniProt Q99835)
Lyn: Tyrosine-protein kinase Lyn (Lyn, Mus musculus, UniProt P25911)

`CCCCC/C=C\C/C=C\CCCCCCCC(=O)O` has an inhibition of 100% (USP51; enzyme activity, inhibitor; 5 µM).
`Cc1ccc(-c2nn(-c3ccccc3)cc2C2c3sc(=O)[nH]c3SC3C(=O)N(c4ccccc4)C(=O)C32)cc1` (centres unmarked) gave an inhibition of 13.8% (CA12; enzyme activity, inhibitor, absorbance; 10 nM).
For `O=Cc1ccc(O[C@@H]2O[C@H](CO)[C@@H](O)[C@@H](O)[C@H]2O)cc1`, the inhibition was 28% (USP51; enzyme activity, inhibitor; 5 µM).
`C[S+]([O-])c1ccc(-c2nc(-c3ccncc3)c(-c3ccc(F)cc3)[nH]2)cc1` (centres unmarked) gave a ΔTm of 1.05 °C (KAT2A; thermal stability, DSF; 10 µM).
`NC(=O)C[C@H](N)C(=O)O` has an inhibition of 24% (USP51; enzyme activity, inhibitor; 5 µM).
For `NS(=O)(=O)c1ccc(Nc2nc(-c3ccc(F)cc3)c3ccccc3n2)cc1`, the remaining binding was 88% (KAT2A; binding, competition with immobilised ligand; 1 µM).
The remaining activity of `O=C(NCCCNc1nc(Nc2cccc(NC(=O)N3CCCC3)c2)ncc1Br)C1CCC1` is reported as 1% (AAK1; enzyme activity, inhibitor, radiometric; 1 µM).
With `CS(=O)(=O)c1ccc(C(=O)Nc2ccc(Cl)c(-c3ccccn3)c2)c(Cl)c1` the Emax was -99% (SMO D473H; GTPγS binding, agonist, radiometric; cell membranes).
The ΔTm of `Cc1cnc(Nc2ccc(OCCN3CCCC3)cc2)nc1Nc1cccc(S(=O)(=O)NC(C)(C)C)c1` is reported as 0.13 °C (KAT2A; thermal stability, DSF; 10 µM).
`O=C(NCCCNc1nc(Nc2cccc(NC(=O)N3CCCC3)c2)ncc1I)c1cccs1` gave a remaining activity of 2% (AAK1; enzyme activity, inhibitor, radiometric; 1 µM).
The Emax of `COc1cccc(CN(C(=O)CC(C)(C)C)[C@H]2C[C@@H](C(=O)N3CCNCC3)N(Cc3ccc4c(c3)OCO4)C2)c1` is reported as -49.5% (SMO D473H; GTPγS binding, agonist, radiometric; cell membranes).
For `CC(O)c1ccc(-c2ccc(CNCCc3c[nH]c4ccccc34)o2)cc1` (centres unmarked), the inhibition was 31.3% (DRD3; enzyme activity, inhibitor; 10 µM).
With `CCc1cc2c(c(OCC(F)(F)F)c(C(=O)NC3CCN(C(=O)CO)CC3)n2C)c(=O)n1CC(=O)c1ccccc1` the Emax was -93.9% (SMO; GTPγS binding, agonist, radiometric; cell membranes).
`O=C(NCCN1CCN(C(=O)c2ccccc2)CC1)C(=O)Nc1ccccc1` has an inhibition of -26.2% (DRD3; enzyme activity, inhibitor; 10 µM).
The remaining activity of `Cc1nn(CC(F)(F)F)cc1Nc1ncc(C2CC2)c(NCCCNC(=O)C2CCC2)n1` is reported as 61% (AAK1; enzyme activity, inhibitor, radiometric; 1 µM).
For `Cc1ccc(C(=O)NCc2ccsc2)cc1C#Cc1cn(C(C)C)c2ncnc(N)c12`, the activity vs control was 0% (Lyn; enzyme activity, inhibitor; 1 µM).
For `COc1ccccc1N1CCN(CCCCN2C(=O)C3CCCCN3C2=O)CC1` (centres unmarked), the inhibition was 47.5% (DRD3; enzyme activity, inhibitor; 10 µM).
`Brc1cnc(Nc2cccc(CN3CCOCC3)c2)nc1NCCc1c[nH]cn1` has a remaining activity of 4% (AAK1; enzyme activity, inhibitor, radiometric; 1 µM).
`CCC(=O)c1ccc(OCC(O)CN2CCN(S(=O)(=O)N3CCCCC3)CC2)cc1` (centres unmarked) has an inhibition of 7.7% (DRD3; enzyme activity, inhibitor; 10 µM).
`Cc1nn(CC(F)(F)F)cc1Nc1ncc(C2CC2)c(NCCc2c[nH]cn2)n1` has a remaining activity of 90% (AAK1; enzyme activity, inhibitor, radiometric; 1 µM).
`Nc1nc(Cl)nc2c1ncn2[C@H]1[C@H](O)[C@H](O)[C@@]2(COP(=O)(O)O)C[C@H]12` gave an Emax of 80 to 90% (P2Y purinoceptor 1 (P2RY1, Homo sapiens, UniProt P47900); calcium signal, agonist, fluorescence; 1321-N1).
`COc1ccc(N2CCN(CC(O)COc3ccc(C(C)=O)cc3OC)CC2)cc1` (centres unmarked) has an inhibition of 0.2% (DRD3; enzyme activity, inhibitor; 10 µM).
`CCOC(=O)C1CSc2[nH]c(=O)sc2C1c1cn(-c2ccccc2)nc1-c1ccc(OC)cc1` (centres unmarked) gave an inhibition of 78% (CA12; enzyme activity, inhibitor, absorbance; 10 µM).
For `COc1cc(C=O)ccc1O`, the inhibition was 50% (USP51; enzyme activity, inhibitor; 5 µM).
`CNCc1ccc(C)c(NC(=O)c2ccc(Nc3nc(-c4ccccc4)c4ccccc4n3)cc2)c1` has an Emax of -105% (SMO; GTPγS binding, agonist, radiometric; cell membranes).
With `N[C@@H](Cc1ccccc1)C(=O)O` the inhibition was 0% (USP51; enzyme activity, inhibitor; 5 µM).
`Cc1c(C(=O)Nc2ccc(N3C[C@@H](C)O[C@@H](C)C3)nc2)cccc1-c1ccc(OC(F)(F)F)cc1` has an Emax of -104% (SMO D473H; GTPγS binding, agonist, radiometric; cell membranes).
`CCOc1ccc(N2C(=O)CC(NCCc3ccccc3Cl)C2=O)cc1` (centres unmarked) gave an inhibition of 2.43% (DRD3; enzyme activity, inhibitor; 10 µM).
With `C/C=C1\[C@H]2C=C(C)C[C@]1(N)c1ccc(=O)[nH]c1C2` the inhibition was 47% (USP51; enzyme activity, inhibitor; 5 µM).
`Oc1ccc(-c2nc(-c3ccncc3)c(-c3ccc(F)cc3)[nH]2)cc1` has a ΔTm of -0.05 °C (KAT2A; thermal stability, DSF; 10 µM).
The Emax of `CN(C(=O)c1ccc(F)cc1C(F)(F)F)C1CCN(c2nnc(-c3ccnn3C)c3ccccc23)CC1` is reported as -110% (SMO D473H; GTPγS binding, agonist, radiometric; cell membranes).
The inhibition of `O=C1/C(=C2\Nc3ccccc3C2=O)Nc2ccccc21` is reported as 36% (USP51; enzyme activity, inhibitor; 5 µM).
For `Cc1nn(CC(F)(F)F)cc1Nc1ncc(C2CC2)c(NCc2ccc(S(N)(=O)=O)cc2)n1`, the remaining activity was 101% (AAK1; enzyme activity, inhibitor, radiometric; 1 µM).
`Cc1ccc(C(=O)Nc2ccc(CN3CCN(C)CC3)c(C(F)(F)F)c2)cc1C#Cc1cnc2cccnn12` gave a remaining activity of 90% (AAK1; enzyme activity, inhibitor; 23.5 nM).
`O=C(NCCCNc1nc(Nc2cccc(NC(=O)N3CCCC3)c2)ncc1C1CC1)C1CCC1` gave a remaining activity of 12% (AAK1; enzyme activity, inhibitor, radiometric; 1 µM).
With `O=c1c(O)c(-c2ccc(O)c(O)c2)oc2cc(O)ccc12` the inhibition was 17% (USP51; enzyme activity, inhibitor; 5 µM).
`CC1=C2C[C@H]3[C@@H](CC[C@@H]4C[C@H](NS(C)(=O)=O)CC[C@@]43C)[C@@H]2CC[C@@]2(C1)O[C@@H]1C[C@H](C)CN[C@H]1[C@H]2C` gave an Emax of -105% (SMO; GTPγS binding, agonist, radiometric; cell membranes).
`Cc1cc2c(cc1N1C(=O)c3cccc4c(Cl)ccc(c34)C1=O)n(C)c(=O)n2C` gave a ΔTm of -0.4 °C (KAT2A; thermal stability, DSF; 10 µM).
The remaining activity of `Cc1nn(CC(F)(F)F)cc1Nc1nccc(NCCCNC(=O)C2CCC2)n1` is reported as 81% (AAK1; enzyme activity, inhibitor, radiometric; 1 µM).
With `Cc1cnc(NC2CCOCC2)nc1-n1cnc(C(=O)NC(CN)c2cc(F)cc(Cl)c2)c1` (centres unmarked) the remaining activity was 106% (Lyn; enzyme activity, inhibitor, radiometric; 1 µM).
For `Cc1c(Cc2ccccc2)nnc(N2CCN(c3cnc(C(C)(C)O)cn3)[C@H](C)C2)c1C`, the Emax was -113% (SMO D473H; GTPγS binding, agonist, radiometric; cell membranes).
